Assay results collected from several papers.
MET: Hepatocyte growth factor receptor (MET, Homo sapiens, UniProt P08581)
MET Y1235D: Hepatocyte growth factor receptor (MET, Homo sapiens, UniProt P08581, Y1235D)
MET D1228H: Hepatocyte growth factor receptor (MET, Homo sapiens, UniProt P08581, D1228H)
MET M1250T: Hepatocyte growth factor receptor (MET, Homo sapiens, UniProt P08581, M1250T)

| Compound | target | effect on | action | technique | tested at | quantity | value |
| --- | --- | --- | --- | --- | --- | --- | --- |
| Cc1cc(NC(=O)c2cccc3cc(-c4cccc5[nH]nc(N)c45)ccc23)ccc1F | Hepatocyte growth factor receptor (MET, Homo sapiens, UniProt P08581, Y1230H) | enzyme activity | inhibitor | – | 0.1 µM | activity vs control | 106% |
| Cc1ccc(C(=O)NCc2ccsc2)cc1C#Cc1cn(C(C)C)c2ncnc(N)c12 | MET | enzyme activity | inhibitor | – | 1 µM | activity vs control | 86% |
| O=C(O)c1cc(-c2ccc(C3CCNCC3)cc2)c2ccc(-c3ccc(C(F)(F)F)cc3)cc2c1 | MET Y1235D | cell-free assay | – | competition with immobilised ligand | 1 µM | remaining binding | 100% |
| N[C@@H]1CCN(c2nccc(-c3cnn4ncccc34)n2)C1 | MET Y1235D | binding | – | – | 1 µM | remaining binding | 100% |
| CNC(=O)c1cc2c(Oc3ccc(NC(=O)C4(C(=O)Nc5ccc(F)cc5)CC4)cc3)ccnc2cc1OC | Hepatocyte growth factor receptor (MET, Homo sapiens, UniProt P08581, D1228N) | enzyme activity | inhibitor | radiometric | 1 µM | inhibition | 100% |
| Cc1ccc(C(=O)Nc2ccc(CN3CCN(C)CC3)c(C(F)(F)F)c2)cc1C#Cc1cnc2cccnn12 | MET | cell-free assay | – | – | 23.5 nM | remaining signal | 92% |
| Cc1ccc(NC(=O)c2ccc(C)c(C(F)(F)F)c2)cc1C#Cc1nn(C2CCC(O)CC2)c2ncnc(N)c12 (stereo not shown) | MET D1228H | cell-free assay | – | – | 10 µM | remaining signal | 124% |
| CC(C)(O)[C@H]1CC[C@H](Nc2ccc3ncc(-c4cccc(C(F)(F)F)c4)n3n2)CC1 | MET | enzyme activity | inhibitor | – | 1 µM | remaining activity | 99.8% |
| O=C1Nc2ccc(Cl)cc2C1=Cc1cc(Cl)c(O)c(Cl)c1 | MET | cell-free assay | – | – | 0.5 µM | remaining signal | 96.4% |
| C[C@H]1CCN(c2nccc(-c3cnn4ncccc34)n2)C1 | MET M1250T | binding | – | – | 1 µM | remaining binding | 50% |
| CC1=C(C#N)[C@@H](c2ccc3[nH]nc(C)c3c2)C(C#N)=C(c2ccc(Cl)cc2)N1 | MET Y1235D | cell-free assay | – | competition with immobilised ligand | 1 µM | remaining binding | 52.6% |
| c1cnn2ncc(-c3ccnc(N4CCC45COC5)n3)c2c1 | MET Y1235D | binding | – | – | 1 µM | remaining binding | 80% |
| COc1cc(Nc2c(C#N)cnc3cc(OCCCN4CCN(C)CC4)c(OC)cc23)c(Cl)cc1Cl | MET | cell-free assay | – | – | 0.5 µM | remaining signal | 84.5% |
| Nc1ncnc2occ(-c3ccc(NC(=O)Nc4cc(C(F)(F)F)ccc4F)cc3)c12 | MET M1250T | cell-free assay | – | – | 20 µM | remaining signal | 4.1% |
| COc1cc2ncnc(Nc3ccc(F)c(Cl)c3)c2cc1OCCCN1CCOCC1 | MET | cell-free assay | – | – | 0.5 µM | remaining signal | 92.4% |
| CN(C)C1CCN(CC#Cc2nn(C3CCCC3)c3nc(NCc4ccccc4)ncc23)C1 (stereo not shown) | MET | enzyme activity | inhibitor | FRET | 1 µM | inhibition | 28% |

| Compound | target | effect on | action | technique | tested at | quantity | value |
| --- | --- | --- | --- | --- | --- | --- | --- |
| CN(c1nccc(-c2cnn3ncccc23)n1)C1CC1 | MET Y1235D | binding | – | – | 1 µM | remaining binding | 100% |
| O=C(O)[C@H]1[C@H](Cn2nnc3ccccc3c2=O)CC[C@@H]1C(=O)c1ccc(OCCC2CCOCC2)cc1 | MET Y1235D | cell-free assay | – | competition with immobilised ligand | 1 µM | remaining binding | 100% |
| Cc1cnc(NC2CCOCC2)nc1-n1cnc(C(=O)NC(CN)c2cc(F)cc(Cl)c2)c1 (stereo not shown) | MET D1228H | enzyme activity | inhibitor | radiometric | 1 µM | remaining activity | 98% |
| F[C@@H]1CCN(c2nccc(-c3cnn4ncccc34)n2)C1 | MET | binding | – | – | 1 µM | remaining binding | 90% |
| Cc1nccc(COC(=O)N2C[C@@H]3[C@@H](CNC(=O)c4ccc5[nH]nnc5c4)[C@@H]3C2)n1 | MET Y1235D | cell-free assay | – | competition with immobilised ligand | 1 µM | remaining binding | 92% |
| O=C1NC(=O)c2cc(Nc3ccc(F)cc3)c(Nc3ccc(F)cc3)cc21 | MET | cell-free assay | – | – | 0.5 µM | remaining signal | 96.7% |
| CN(CCCC(F)(F)F)c1nccc(-c2cnn3ncccc23)n1 | MET | binding | – | – | 1 µM | remaining binding | 100% |
| CN1CCN(c2cnc3c(C4CCN(C(=O)c5ccc(OC(F)(F)F)cc5N)CC4)ncnc3c2)CC1 | MET M1250T | cell-free assay | – | competition with immobilised ligand | 1 µM | remaining binding | 100% |
| CC(C)(C)c1nc(-c2cccc(NS(=O)(=O)c3c(F)cccc3F)c2F)c(-c2ccnc(N)n2)s1 | MET | enzyme activity | inhibitor | radiometric | 1 µM | remaining activity | 89% |
| O=C(N[C@H]1CCCCC/C=C\C2C[C@@]2(C(=O)O)NC(=O)[C@@H]2C[C@@H](Oc3ccncc3)CN2C1=O)OC1CCCC1 (stereo partly shown) | MET M1250T | cell-free assay | – | competition with immobilised ligand | 1 µM | remaining binding | 92% |
| CC/C(=N\NC(=O)NCc1cccc(O)c1)c1ccc(O)c(C)c1O | MET D1228H | enzyme activity | inhibitor | – | 0.1 µM | inhibition | -2.8% |
| Cc1c[nH]c2nccc(Oc3c(F)cc(Nc4cc(Cl)nc(N)n4)cc3F)c12 | MET | cell-free assay | – | competition with immobilised ligand | 0.1 µM | remaining binding | 83% |
| O=C(Nc1cnn(-c2csc(C(=O)NC3COC3)c2)c1)Nc1c(F)cccc1Cl | MET | enzyme activity | inhibitor | – | 5 µM | remaining activity | 86.1% |
| CC(C)CC(=O)N1CCc2nc(-c3ccc(Br)cc3)nc(N(C)Cc3ccccc3)c2C1 | MET Y1235D | cell-free assay | – | competition with immobilised ligand | 0.1 µM | remaining binding | 100% |
| CN(C)c1ncc(F)c(-c2cnn3ncccc23)n1 | MET M1250T | binding | – | – | 1 µM | remaining binding | 100% |
